{"source": "paper PMC7551138", "about": "(Alzheimer's & Dementia : Translational Research & Clinical …, 2020)", "key": {"healthy elderly subjects [1]": {"test_system": "healthy elderly subjects", "assay": "Visual analogue scales", "type": "in vivo, human", "conditions": "22 mg b.i.d. intranasal 7 days; vs placebo, mean (confidence interval)", "how_it_was_run": "(§1)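 NeuroCart tests were repeated over time during the 7-day b.i.d. intranasal dosing: eye movements, N-back with 3 working-memory-load conditions, pharmaco-EEG, and 100-mm VAS (Bond and Lader mood/alertness/calmness; nausea). In the 22 mg cohort, EEG at 30 min and 3 h post-dose was dropped. Analysis was mixed-model ANOVA (treatment, time, treatment×time fixed; subject random; baseline covariate), giving LSM difference versus placebo with CI.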"}, "healthy elderly subjects [2]": {"test_system": "healthy elderly subjects", "assay": "N‐back test", "type": "in vivo, human", "conditions": "vs placebo, mean (confidence interval)", "how_it_was_run": "as §1"}, "healthy elderly subjects [3]": {"test_system": "healthy elderly subjects", "assay": "Visual verbal learning test", "type": "in vivo, human", "conditions": "for VVLT Delayed word recall correct / VVLT Delayed word recognition RT correct / VVLT Delayed word recognition correct / VVLT Word recall correct 1 / VVLT Word recall correct 2 / VVLT Word recall correct 3: vs placebo, mean (confidence interval)", "how_it_was_run": "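Thirty words were shown repeatedly, with immediate recall after each presentation. After 30 min, delayed recall and recognition among distractor words were tested. This test was not repeated within a day. Analysis was mixed-model ANOVA (treatment, day, treatment×day fixed; subject random), giving LSM difference versus placebo with CI.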"}, "healthy elderly subjects [4]": {"test_system": "healthy elderly subjects", "assay": "Pharmaco‐electroencephalography", "type": "in vivo, human", "conditions": "for EEG Delta Fz‐Cz closed (uV^2/Hz) / EEG Delta Fz‐Cz open (uV^2/Hz) / EEG Delta Pz‐O1 closed (uV^2/Hz) / EEG Delta Pz‐O1 open (uV^2/Hz) / EEG Delta Pz‐O2 closed (uV^2/Hz) / EEG Delta Pz‐O2 open (uV^2/Hz): vs placebo, mean (confidence interval)", "how_it_was_run": "as §1"}, "healthy elderly subjects [5]": {"test_system": "healthy elderly subjects", "assay": "PK‐PD analysis, nonlinear mixed‐effect modeling of adaptive tracking", "type": "in vivo, human", "how_it_was_run": "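Nonlinear mixed-effects PK-PD modelling used plasma and CSF data from this study plus earlier first-in-human data. Oral comparator data were dose-corrected. […] models linked plasma concentration of the active cleavage product to adaptive tracking, testing direct-effect, turnover and effect-compartment forms. Inter-individual and inter-occasion variability were assessed. Covariates were added stepwise at p<0.01, then removed by backward elimination at p<0.001. Emax and EC50 (mg/L) are given with 95% CI.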"}, "[6]": {"conditions": "intranasal 20.0 mg/kg; cited from earlier work"}, "[7]": {"conditions": "cited from earlier work"}, "[8]": {"conditions": "5.5 mg b.i.d. intranasal 7 days"}}, "data": [{"smiles": "COc1ccc2c3c1O[C@H]1C[C@@H](OC(=O)c4ccccc4)C=C[C@@]31CCN(C)C2", "note": "[Gln‐1062]", "values": [{"measurement": "VAS Mood", "setting": "healthy elderly subjects [1]", "result": "−0.68 (−3.66, 2.29) P = 0.6455 mm"}, {"measurement": "N‐back corr‐incorr/total 1", "setting": "healthy elderly subjects [2]; [8]", "result": "0.026 (−0.026, 0.078) P = 0.3186"}, {"measurement": "N‐back corr‐incorr/total 2", "setting": "healthy elderly subjects [2]; [8]", "result": "−0.002 (−0.068, 0.064) P = 0.9575"}, {"measurement": "N‐back mean RT 2 back", "setting": "healthy elderly subjects [2]; [8]", "result": "−45.6 (−99.3, 8.2) P = 0.0944 msec"}, {"measurement": "N‐back corr‐incorr/total 1", "setting": "healthy elderly subjects [2]; 11 mg b.i.d. intranasal 7 days", "result": "0.027 (−0.023, 0.076) P = 0.2811"}, {"measurement": "N‐back corr‐incorr/total 2", "setting": "healthy elderly subjects [2]; 11 mg b.i.d. intranasal 7 days", "result": "−0.016 (−0.081, 0.049) P = 0.6231"}, {"measurement": "N‐back mean RT 1 back", "setting": "healthy elderly subjects [2]; 11 mg b.i.d. intranasal 7 days", "result": "6.1 (−39.6, 51.8) P = 0.7893 msec"}, {"measurement": "N‐back corr‐incorr/total 1", "setting": "healthy elderly subjects [2]; 22 mg b.i.d. intranasal 7 days", "result": "0.020 (−0.029, 0.069) P = 0.4242"}, {"measurement": "N‐back corr‐incorr/total 2", "setting": "healthy elderly subjects [2]; 22 mg b.i.d. intranasal 7 days", "result": "0.036 (−0.028, 0.099) P = 0.2661"}, {"measurement": "N‐back mean RT 1 back", "setting": "healthy elderly subjects [2]; 22 mg b.i.d. intranasal 7 days", "result": "−24.4 (−67.1, 18.3) P = 0.2558 msec"}, {"measurement": "N‐back mean RT 2 back", "setting": "healthy elderly subjects [2]; 22 mg b.i.d. intranasal 7 days", "result": "−71.4 (−126.4,−16.3) P = 0.0123 msec"}, {"measurement": "VVLT Delayed word recall correct", "setting": "healthy elderly subjects [3]; [8]", "result": "0.36 (−2.02, 2.73) P = 0.7624"}, {"measurement": "VVLT Delayed word recognition RT correct", "setting": "healthy elderly subjects [3]; [8]", "result": "−49.93 (−166.97, 67.10) P = 0.3944 msec"}, {"measurement": "VVLT Delayed word recognition correct", "setting": "healthy elderly subjects [3]; [8]", "result": "−2.60 (−6.60, 1.40) P = 0.1967"}, {"measurement": "VVLT Word recall correct 1", "setting": "healthy elderly subjects [3]; [8]", "result": "0.36 (−1.31, 2.03) P = 0.6635"}, {"measurement": "VVLT Word recall correct 2", "setting": "healthy elderly subjects [3]; [8]", "result": "−0.45 (−2.44, 1.55) P = 0.6545"}, {"measurement": "VVLT Word recall correct 3", "setting": "healthy elderly subjects [3]; [8]", "result": "−0.12 (−2.42, 2.17) P = 0.9136"}, {"measurement": "VVLT Delayed word recall correct", "setting": "healthy elderly subjects [3]; 11 mg b.i.d. intranasal 7 days", "result": "−0.73 (−3.15, 1.70) P = 0.5486"}, {"measurement": "VVLT Delayed word recognition RT correct", "setting": "healthy elderly subjects [3]; 11 mg b.i.d. intranasal 7 days", "result": "−30.91 (−150.24, 88.41) P = 0.6041 msec"}, {"measurement": "VVLT Delayed word recognition correct", "setting": "healthy elderly subjects [3]; 11 mg b.i.d. intranasal 7 days", "result": "−2.19 (−6.24, 1.87) P = 0.2825"}, {"measurement": "VVLT Word recall correct 1", "setting": "healthy elderly subjects [3]; 11 mg b.i.d. intranasal 7 days", "result": "0.62 (−1.07, 2.32) P = 0.4608"}, {"measurement": "VVLT Word recall correct 2", "setting": "healthy elderly subjects [3]; 11 mg b.i.d. intranasal 7 days", "result": "−0.63 (−2.65, 1.40) P = 0.5370"}, {"measurement": "VVLT Word recall correct 3", "setting": "healthy elderly subjects [3]; 11 mg b.i.d. intranasal 7 days", "result": "−0.89 (−3.23, 1.44) P = 0.4444"}, {"measurement": "VVLT Delayed word recall correct", "setting": "healthy elderly subjects [3]; 22 mg b.i.d. intranasal 7 days", "result": "0.48 (−1.89, 2.86) P = 0.6838"}, {"measurement": "VVLT Delayed word recognition RT correct", "setting": "healthy elderly subjects [3]; 22 mg b.i.d. intranasal 7 days", "result": "−120.03 (−237.07,−3.00) P = 0.0447 msec"}, {"measurement": "VVLT Delayed word recognition correct", "setting": "healthy elderly subjects [3]; 22 mg b.i.d. intranasal 7 days", "result": "−0.43 (−4.43, 3.57) P = 0.8291"}, {"measurement": "VVLT Word recall correct 1", "setting": "healthy elderly subjects [3]; 22 mg b.i.d. intranasal 7 days", "result": "−0.12 (−1.79, 1.54) P = 0.8816"}, {"measurement": "VVLT Word recall correct 2", "setting": "healthy elderly subjects [3]; 22 mg b.i.d. intranasal 7 days", "result": "−0.01 (−2.00, 1.99) P = 0.9959"}, {"measurement": "VVLT Word recall correct 3", "setting": "healthy elderly subjects [3]; 22 mg b.i.d. intranasal 7 days", "result": "0.99 (−1.30, 3.29) P = 0.3883"}, {"measurement": "effects on VVLT, eye movements and VAS mood, calmness, alertness and nausea", "setting": "healthy elderly subjects [3]; compared with placebo", "result": "No significant and consistent effects"}, {"measurement": "EEG Delta Fz‐Cz closed (uV^2/Hz)", "setting": "healthy elderly subjects [4]; [8]", "result": "−1.8% (−30.4%, 38.5%) P = 0.9140"}, {"measurement": "EEG Delta Fz‐Cz open (uV^2/Hz)", "setting": "healthy elderly subjects [4]; [8]", "result": "−13.6% (−35.0%, 14.8%) P = 0.3010"}, {"measurement": "EEG Delta Pz‐O1 closed (uV^2/Hz)", "setting": "healthy elderly subjects [4]; [8]", "result": "−3.1% (−36.1%, 46.9%) P = 0.8765"}, {"measurement": "EEG Delta Pz‐O1 open (uV^2/Hz)", "setting": "healthy elderly subjects [4]; [8]", "result": "−12.9% (−39.4%, 25.1%) P = 0.4391"}, {"measurement": "EEG Delta Pz‐O2 closed (uV^2/Hz)", "setting": "healthy elderly subjects [4]; [8]", "result": "−13.4% (−39.2%, 23.5%) P = 0.4151"}, {"measurement": "EEG Delta Pz‐O2 open (uV^2/Hz)", "setting": "healthy elderly subjects [4]; [8]", "result": "3.1% (−23.8%, 39.4%) P = 0.8382"}, {"measurement": "EEG Delta Fz‐Cz closed (uV^2/Hz)", "setting": "healthy elderly subjects [4]; 11 mg b.i.d. intranasal 7 days", "result": "−14.8% (−37.6%, 16.4%) P = 0.3023"}, {"measurement": "EEG Delta Fz‐Cz open (uV^2/Hz)", "setting": "healthy elderly subjects [4]; 11 mg b.i.d. intranasal 7 days", "result": "−2.5% (−25.2%, 27.0%) P = 0.8435"}, {"measurement": "EEG Delta Pz‐O1 closed (uV^2/Hz)", "setting": "healthy elderly subjects [4]; 11 mg b.i.d. intranasal 7 days", "result": "−12.4% (−41.5%, 31.2%) P = 0.5079"}, {"measurement": "EEG Delta Pz‐O1 open (uV^2/Hz)", "setting": "healthy elderly subjects [4]; 11 mg b.i.d. intranasal 7 days", "result": "−5.4% (−33.6%, 34.6%) P = 0.7474"}, {"measurement": "EEG Delta Pz‐O2 closed (uV^2/Hz)", "setting": "healthy elderly subjects [4]; 11 mg b.i.d. intranasal 7 days", "result": "−0.4% (−28.5%, 38.7%) P = 0.9799"}, {"measurement": "EEG Delta Pz‐O2 open (uV^2/Hz)", "setting": "healthy elderly subjects [4]; 11 mg b.i.d. intranasal 7 days", "result": "3.7% (−21.2%, 36.6%) P = 0.7851"}, {"measurement": "EEG delta power at the frontal and parietal locations", "setting": "healthy elderly subjects [4]; 22 mg", "result": "significantly decreased"}, {"measurement": "EEG Delta Fz‐Cz closed (uV^2/Hz)", "setting": "healthy elderly subjects [4]; 22 mg b.i.d. intranasal 7 days", "result": "−19.8% (−35.7%,−0.1%) P = 0.0495"}, {"measurement": "EEG Delta Fz‐Cz open (uV^2/Hz)", "setting": "healthy elderly subjects [4]; 22 mg b.i.d. intranasal 7 days", "result": "−30.1% (−48.3%,−5.3%) P = 0.0235"}, {"measurement": "EEG Delta Pz‐O1 closed (uV^2/Hz)", "setting": "healthy elderly subjects [4]; 22 mg b.i.d. intranasal 7 days", "result": "−27.4% (−46.1%,−2.1%) P = 0.0369"}, {"measurement": "EEG Delta Pz‐O1 open (uV^2/Hz)", "setting": "healthy elderly subjects [4]; 22 mg b.i.d. intranasal 7 days", "result": "−29.1% (−45.3%,−8.0%) P = 0.0126"}, {"measurement": "EEG Delta Pz‐O2 closed (uV^2/Hz)", "setting": "healthy elderly subjects [4]; 22 mg b.i.d. intranasal 7 days", "result": "−21.5% (−35.1%, −5.0%) P = 0.0154"}, {"measurement": "EEG Delta Pz‐O2 open (uV^2/Hz)", "setting": "healthy elderly subjects [4]; 22 mg b.i.d. intranasal 7 days", "result": "−16.5% (−33.4%, 4.8%) P = 0.1128"}, {"measurement": "maximum increase (Emax) of adaptive tracking", "setting": "healthy elderly subjects [5]; direct effect model on galantamine plasma concentration, 95% CI 1.15–5.90", "result": 1.91}, {"measurement": "concentration resulting in half of the maximum (EC50), adaptive tracking", "setting": "healthy elderly subjects [5]; galantamine plasma concentration, direct effect model, by drug dosed", "result": 0.0231, "unit": "µg/mL"}, {"measurement": "blood‐to‐brain ratio", "setting": "[6]", "result": 10.2, "unit": "mg/kg"}, {"measurement": "tolerability compared with 16 mg oral galantamine and other ChEIs", "setting": "[7]; 22 mg", "result": "better tolerated"}, {"measurement": "sustained attention (adaptive tracking) and verbal memory (VVLT)", "setting": "[7]; 5.5, 11, 22, 33 and 44 mg", "result": "dose‐dependent improvements"}]}]}
